# Measurements published in ChEMBL document CHEMBL5058577, “EUbOPEN Chemogenomics Library 2 (Multiplex)” (2022).
# Tested on: U2OS
# Assay: Multiplex assay against U2OS
# Type: toxicity, cell-based
# Conditions: human
# Summary of the method: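 Imaging took place on a CQ1 microscope at 37°C and 5% CO2 once compound had been added to live cells stained at seeding with Hoechst33342, BioTracker Green Microtubule Cytoskeleton Dye, MitoTracker Red and Annexin V Alexa Fluor 680. CellPathfinder machine-learning gating classed cells as Hoechst high-intensity objects or normal cells, classed normal cells as having healthy, pyknosed or fragmented nuclei, and classed pyknosed cells as mitotic or apoptotic. Tubulin, mitochondrial-mass and membrane-permeability phenotypes are per cents of the healthy-nucleus cells.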
# [1] = 12 h, 1 µM, compound concentration 1 uM, replicate 1
# [2] = 12 h, 1 µM, compound concentration 1 uM, replicate 2
# [3] = 12 h, 10 µM, compound concentration 10 uM, replicate 1
# [4] = 12 h, 10 µM, compound concentration 10 uM, replicate 2
# [5] = 24 h, 1 µM, compound concentration 1 uM, replicate 1
# [6] = 24 h, 1 µM, compound concentration 1 uM, replicate 2
# [7] = 24 h, 10 µM, compound concentration 10 uM, replicate 1
# [8] = 24 h, 10 µM, compound concentration 10 uM, replicate 2
# [9] = 48 h, 1 µM, compound concentration 1 uM, replicate 1
# [10] = 48 h, 1 µM, compound concentration 1 uM, replicate 2
# [11] = 48 h, 10 µM, compound concentration 10 uM, replicate 1
# [12] = 48 h, 10 µM, compound concentration 10 uM, replicate 2
structure (smiles),measurement,setting,value
COCCn1c(C)c(C)s/c1=N\C(=O)C1C(C)(C)C1(C)C,Population Apoptotic (%),[1],88%
same,Population Fragmented Nuclei (%),[1],24%
same,Population Healthy Nuclei (%),[1],69%
same,Population Hoechst High Intensity Objects (%),[1],0%
same,Population Membrane Permeable-Phenotype (%),[1],8%
same,Population Mitochondria Different-Phenotype (%),[1],1%
same,Population Mitotic Cells (%),[1],11%
same,Population Normal (%),[1],99%
same,Population Pyknosed Nuclei (%),[1],6%
same,Population Tubulin-Different-Phenotype (%),[1],3%
same,Total Cell Count,[1],271
same,Population Apoptotic (%),[2],71%
same,Population Fragmented Nuclei (%),[2],20%
same,Population Healthy Nuclei (%),[2],74%
same,Population Membrane Permeable-Phenotype (%),[2],11%
same,Population Mitochondria Different-Phenotype (%),[2],3%
same,Population Mitotic Cells (%),[2],28%
same,Population Normal (%),[2],100%
same,Population Pyknosed Nuclei (%),[2],5%
same,Population Tubulin-Different-Phenotype (%),[2],5%
same,Total Cell Count,[2],135
same,Population Apoptotic (%),[3],73%
same,Population Fragmented Nuclei (%),[3],33%
same,Population Healthy Nuclei (%),[3],52%
same,Population Hoechst High Intensity Objects (%),[3],2%
same,Population Membrane Permeable-Phenotype (%),[3],10%
same,Population Mitochondria Different-Phenotype (%),[3],4%
same,Population Mitotic Cells (%),[3],26%
same,Population Normal (%),[3],97%
same,Population Pyknosed Nuclei (%),[3],13%
same,Population Tubulin-Different-Phenotype (%),[3],5%
same,Total Cell Count,[3],220
same,Population Apoptotic (%),[4],80%
same,Population Fragmented Nuclei (%),[4],20%
same,Population Healthy Nuclei (%),[4],68%
same,Population Hoechst High Intensity Objects (%),[4],0%
same,Population Membrane Permeable-Phenotype (%),[4],9%
same,Population Mitochondria Different-Phenotype (%),[4],3%
same,Population Mitotic Cells (%),[4],20%
same,Population Normal (%),[4],100%
same,Population Pyknosed Nuclei (%),[4],11%
same,Population Tubulin-Different-Phenotype (%),[4],4%
same,Total Cell Count,[4],135
same,Population Apoptotic (%),[5],89%
same,Population Fragmented Nuclei (%),[5],18%
same,Population Healthy Nuclei (%),[5],75%
same,Population Hoechst High Intensity Objects (%),[5],0%
same,Population Membrane Permeable-Phenotype (%),[5],5%
same,Population Mitochondria Different-Phenotype (%),[5],3%
same,Population Mitotic Cells (%),[5],10%
same,Population Normal (%),[5],99%
same,Population Pyknosed Nuclei (%),[5],6%
same,Population Tubulin-Different-Phenotype (%),[5],2%
same,Total Cell Count,[5],314
same,Population Apoptotic (%),[6],83%
same,Population Healthy Nuclei (%),[6],77%
same,Population Membrane Permeable-Phenotype (%),[6],9%
same,Population Mitotic Cells (%),[6],16%
same,Population Pyknosed Nuclei (%),[6],3%
same,Population Tubulin-Different-Phenotype (%),[6],4%
same,Total Cell Count,[6],157
same,Population Apoptotic (%),[7],80%
same,Population Fragmented Nuclei (%),[7],28%
same,Population Healthy Nuclei (%),[7],58%
same,Population Hoechst High Intensity Objects (%),[7],1%
same,Population Membrane Permeable-Phenotype (%),[7],8%
same,Population Mitochondria Different-Phenotype (%),[7],8%
same,Population Mitotic Cells (%),[7],19%
same,Population Normal (%),[7],98%
same,Population Pyknosed Nuclei (%),[7],12%
same,Population Tubulin-Different-Phenotype (%),[7],2%
same,Total Cell Count,[7],257
same,Population Apoptotic (%),[8],88%
same,Population Fragmented Nuclei (%),[8],21%
same,Population Healthy Nuclei (%),[8],66%
same,Population Membrane Permeable-Phenotype (%),[8],10%
same,Population Mitochondria Different-Phenotype (%),[8],1%
same,Population Mitotic Cells (%),[8],11%
same,Population Tubulin-Different-Phenotype (%),[8],9%
same,Total Cell Count,[8],141
same,Population Apoptotic (%),[9],94%
same,Population Fragmented Nuclei (%),[9],12%
same,Population Healthy Nuclei (%),[9],79%
same,Population Hoechst High Intensity Objects (%),[9],1%
same,Population Membrane Permeable-Phenotype (%),[9],5%
same,Population Mitochondria Different-Phenotype (%),[9],2%
same,Population Mitotic Cells (%),[9],5%
same,Population Normal (%),[9],98%
same,Population Pyknosed Nuclei (%),[9],8%
same,Population Tubulin-Different-Phenotype (%),[9],4%
same,Total Cell Count,[9],459
same,Population Apoptotic (%),[10],100%
same,Population Fragmented Nuclei (%),[10],15%
same,Population Membrane Permeable-Phenotype (%),[10],9%
same,Population Mitochondria Different-Phenotype (%),[10],1%
same,Population Mitotic Cells (%),[10],0%
same,Population Pyknosed Nuclei (%),[10],4%
same,Population Tubulin-Different-Phenotype (%),[10],5%
same,Total Cell Count,[10],218
same,Population Apoptotic (%),[11],81%
same,Population Fragmented Nuclei (%),[11],22%
same,Population Healthy Nuclei (%),[11],62%
same,Population Hoechst High Intensity Objects (%),[11],2%
same,Population Membrane Permeable-Phenotype (%),[11],11%
same,Population Mitochondria Different-Phenotype (%),[11],4%
same,Population Mitotic Cells (%),[11],18%
same,Population Normal (%),[11],97%
same,Population Pyknosed Nuclei (%),[11],14%
same,Population Tubulin-Different-Phenotype (%),[11],5%
same,Total Cell Count,[11],305
same,Population Apoptotic (%),[12],96%
same,Population Fragmented Nuclei (%),[12],15%
same,Population Healthy Nuclei (%),[12],71%
same,Population Hoechst High Intensity Objects (%),[12],1%
same,Population Membrane Permeable-Phenotype (%),[12],4%
same,Population Mitotic Cells (%),[12],4%
same,Population Normal (%),[12],98%
same,Population Pyknosed Nuclei (%),[12],12%
same,Population Tubulin-Different-Phenotype (%),[12],2%
same,Total Cell Count,[12],206
CN(C)C(=O)Cn1cc(-c2ccc(-c3nnc4ccccn34)cc2)cn1,Population Apoptotic (%),[1],90%
same,Population Fragmented Nuclei (%),[1],25%
same,Population Healthy Nuclei (%),[1],66%
same,Population Hoechst High Intensity Objects (%),[1],1%
same,Population Membrane Permeable-Phenotype (%),[1],6%
same,Population Mitochondria Different-Phenotype (%),[1],1%
same,Population Mitotic Cells (%),[1],9%
same,Population Normal (%),[1],98%
same,Population Pyknosed Nuclei (%),[1],8%
same,Population Tubulin-Different-Phenotype (%),[1],3%
same,Total Cell Count,[1],251
same,Population Fragmented Nuclei (%),[2],22%
same,Population Healthy Nuclei (%),[2],68%
same,Population Hoechst High Intensity Objects (%),[2],0%
same,Population Membrane Permeable-Phenotype (%),[2],3%
same,Population Mitochondria Different-Phenotype (%),[2],6%
same,Population Normal (%),[2],99%
same,Population Pyknosed Nuclei (%),[2],9%
same,Population Tubulin-Different-Phenotype (%),[2],4%
same,Total Cell Count,[2],123
same,Population Apoptotic (%),[3],95%
same,Population Fragmented Nuclei (%),[3],26%
same,Population Healthy Nuclei (%),[3],65%
same,Population Hoechst High Intensity Objects (%),[3],1%
same,Population Membrane Permeable-Phenotype (%),[3],4%
same,Population Mitochondria Different-Phenotype (%),[3],1%
same,Population Mitotic Cells (%),[3],4%
same,Population Normal (%),[3],98%
same,Population Pyknosed Nuclei (%),[3],7%
same,Population Tubulin-Different-Phenotype (%),[3],3%
same,Total Cell Count,[3],298
same,Population Apoptotic (%),[4],90%
same,Population Fragmented Nuclei (%),[4],11%
same,Population Healthy Nuclei (%),[4],81%
same,Population Mitochondria Different-Phenotype (%),[4],0%
same,Population Mitotic Cells (%),[4],10%
same,Total Cell Count,[4],140
same,Population Apoptotic (%),[5],94%
same,Population Fragmented Nuclei (%),[5],22%
same,Population Healthy Nuclei (%),[5],71%
same,Population Hoechst High Intensity Objects (%),[5],0%
same,Population Membrane Permeable-Phenotype (%),[5],4%
same,Population Mitochondria Different-Phenotype (%),[5],2%
same,Population Mitotic Cells (%),[5],5%
same,Population Normal (%),[5],99%
same,Population Pyknosed Nuclei (%),[5],5%
same,Population Tubulin-Different-Phenotype (%),[5],1%
same,Total Cell Count,[5],315
same,Population Apoptotic (%),[6],100%
same,Population Fragmented Nuclei (%),[6],17%
same,Population Healthy Nuclei (%),[6],74%
same,Population Membrane Permeable-Phenotype (%),[6],7%
same,Population Mitochondria Different-Phenotype (%),[6],7%
same,Population Mitotic Cells (%),[6],0%
same,Population Normal (%),[6],100%
same,Population Pyknosed Nuclei (%),[6],8%
same,Population Tubulin-Different-Phenotype (%),[6],4%
same,Total Cell Count,[6],131
same,Population Apoptotic (%),[7],86%
same,Population Fragmented Nuclei (%),[7],22%
same,Population Healthy Nuclei (%),[7],66%
same,Population Hoechst High Intensity Objects (%),[7],2%
same,Population Membrane Permeable-Phenotype (%),[7],4%
same,Population Mitochondria Different-Phenotype (%),[7],1%
same,Population Mitotic Cells (%),[7],13%
same,Population Normal (%),[7],97%
same,Population Pyknosed Nuclei (%),[7],11%
same,Population Tubulin-Different-Phenotype (%),[7],2%
same,Total Cell Count,[7],333
same,Population Apoptotic (%),[8],87%
same,Population Fragmented Nuclei (%),[8],10%
same,Population Healthy Nuclei (%),[8],85%
same,Population Hoechst High Intensity Objects (%),[8],1%
same,Population Membrane Permeable-Phenotype (%),[8],7%
same,Population Mitotic Cells (%),[8],12%
same,Population Normal (%),[8],98%
same,Population Pyknosed Nuclei (%),[8],4%
same,Population Tubulin-Different-Phenotype (%),[8],3%
same,Total Cell Count,[8],180
same,Population Apoptotic (%),[9],87%
same,Population Fragmented Nuclei (%),[9],16%
same,Population Healthy Nuclei (%),[9],75%
same,Population Hoechst High Intensity Objects (%),[9],2%
same,Population Membrane Permeable-Phenotype (%),[9],4%
same,Population Mitochondria Different-Phenotype (%),[9],2%
same,Population Mitotic Cells (%),[9],12%
same,Population Normal (%),[9],97%
same,Population Pyknosed Nuclei (%),[9],7%
same,Population Tubulin-Different-Phenotype (%),[9],1%
same,Total Cell Count,[9],426
same,Population Apoptotic (%),[10],93%
same,Population Fragmented Nuclei (%),[10],11%
same,Population Healthy Nuclei (%),[10],67%
same,Population Membrane Permeable-Phenotype (%),[10],7%
same,Population Mitochondria Different-Phenotype (%),[10],3%
same,Population Mitotic Cells (%),[10],6%
same,Population Pyknosed Nuclei (%),[10],20%
same,Population Tubulin-Different-Phenotype (%),[10],3%
same,Total Cell Count,[10],158
same,Population Apoptotic (%),[11],95%
same,Population Fragmented Nuclei (%),[11],21%
same,Population Healthy Nuclei (%),[11],67%
same,Population Hoechst High Intensity Objects (%),[11],3%
same,Population Membrane Permeable-Phenotype (%),[11],8%
same,Population Mitochondria Different-Phenotype (%),[11],4%
same,Population Mitotic Cells (%),[11],4%
same,Population Normal (%),[11],96%
same,Population Pyknosed Nuclei (%),[11],11%
same,Population Tubulin-Different-Phenotype (%),[11],4%
same,Total Cell Count,[11],418
same,Population Apoptotic (%),[12],85%
same,Population Fragmented Nuclei (%),[12],8%
same,Population Healthy Nuclei (%),[12],81%
same,Population Hoechst High Intensity Objects (%),[12],2%
same,Population Membrane Permeable-Phenotype (%),[12],6%
same,Population Mitochondria Different-Phenotype (%),[12],2%
same,Population Mitotic Cells (%),[12],14%
same,Population Normal (%),[12],97%
same,Population Pyknosed Nuclei (%),[12],9%
same,Population Tubulin-Different-Phenotype (%),[12],2%
same,Total Cell Count,[12],284
